From ChEMBL document CHEMBL1139385, “Structural analysis of ARC-type inhibitor (ARC-1034) binding to protein kinase A catalytic subunit and rational design of bisubstrate analogue inhibitors of basophilic protein kinases” (J Med Chem, 2009)
Where a SMILES comes first, the peptide text is derived from it. [ ]: non-standard residue; d: D form. The star is where a group is joined. Adenosine(5'-uronoyl) = Nc1ncnc2c1ncn2[C@@H]1O[C@H](C(=O)*)[C@@H](O)[C@H]1O; Ahx = NCCCCCC(=O)O

Columns and labels:
[1] = target: Protein kinase C delta type (Homo sapiens) (UniProt Q05655); assay: Inhibition of PKCdelta at 100 nM relative to control
Method in brief: (§1)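 Activity is expressed as percent inhibition versus control incubations lacking inhibitor. Values are means of duplicate determinations.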

[2] = target: T1, RAC-gamma serine/threonine-protein kinase (Homo sapiens, UniProt Q9Y243); details: 100 nM
T1 sequence (Q9Y243 whole entry): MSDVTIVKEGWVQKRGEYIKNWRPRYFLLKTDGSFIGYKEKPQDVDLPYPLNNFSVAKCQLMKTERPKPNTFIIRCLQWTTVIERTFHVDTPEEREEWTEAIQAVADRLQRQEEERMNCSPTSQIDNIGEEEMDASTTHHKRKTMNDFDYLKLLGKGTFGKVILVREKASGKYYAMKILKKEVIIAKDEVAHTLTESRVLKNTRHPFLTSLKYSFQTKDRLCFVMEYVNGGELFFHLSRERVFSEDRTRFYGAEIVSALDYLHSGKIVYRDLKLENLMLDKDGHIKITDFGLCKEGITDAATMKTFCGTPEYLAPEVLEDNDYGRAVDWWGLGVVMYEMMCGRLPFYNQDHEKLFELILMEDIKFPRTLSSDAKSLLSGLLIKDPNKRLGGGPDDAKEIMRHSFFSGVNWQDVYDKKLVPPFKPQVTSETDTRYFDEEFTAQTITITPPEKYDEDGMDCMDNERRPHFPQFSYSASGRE

[3] = target: Serine/threonine-protein kinase D2 (Homo sapiens) (UniProt Q9BZL6); assay: Inhibition of PKD2 at 100 nM relative to control; method in brief: as §1
Sequence of Serine/threonine-protein kinase D2 (Homo sapiens) (Q9BZL6 whole entry): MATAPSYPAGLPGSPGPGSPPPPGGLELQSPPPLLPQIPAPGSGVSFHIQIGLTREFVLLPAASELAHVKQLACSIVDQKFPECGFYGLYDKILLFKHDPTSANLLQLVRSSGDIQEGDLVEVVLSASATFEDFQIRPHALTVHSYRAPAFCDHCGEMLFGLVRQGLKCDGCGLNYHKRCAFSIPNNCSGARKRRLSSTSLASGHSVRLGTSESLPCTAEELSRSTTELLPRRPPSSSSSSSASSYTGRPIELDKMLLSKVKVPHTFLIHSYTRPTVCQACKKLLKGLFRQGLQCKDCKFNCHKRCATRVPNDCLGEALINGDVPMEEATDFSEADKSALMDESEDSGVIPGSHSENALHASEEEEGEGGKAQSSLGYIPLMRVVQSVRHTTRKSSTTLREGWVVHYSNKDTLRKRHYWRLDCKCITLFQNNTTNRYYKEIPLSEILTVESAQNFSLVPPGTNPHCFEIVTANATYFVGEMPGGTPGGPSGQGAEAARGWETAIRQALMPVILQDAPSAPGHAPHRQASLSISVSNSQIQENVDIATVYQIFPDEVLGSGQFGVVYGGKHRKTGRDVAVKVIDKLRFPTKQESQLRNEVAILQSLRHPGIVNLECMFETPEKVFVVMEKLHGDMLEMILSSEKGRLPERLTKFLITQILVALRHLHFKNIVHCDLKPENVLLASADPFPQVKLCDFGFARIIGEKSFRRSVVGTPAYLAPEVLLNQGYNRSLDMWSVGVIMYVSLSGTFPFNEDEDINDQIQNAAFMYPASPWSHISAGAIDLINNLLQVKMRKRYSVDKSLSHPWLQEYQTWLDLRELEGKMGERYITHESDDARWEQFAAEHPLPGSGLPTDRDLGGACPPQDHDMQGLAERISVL

[4] = target: cGMP-dependent protein kinase 2 (Homo sapiens) (UniProt Q13237); assay: Inhibition of PKG2 at 100 nM relative to control; method in brief: as §1
[5] = target: 5'-AMP-activated protein kinase subunit gamma-1 (Homo sapiens) (UniProt P54619); assay: Inhibition of AMPKgamma1 at 100 nM relative to control; method in brief: as §1
[6] = target: cAMP-dependent protein kinase catalytic subunit PRKX (Homo sapiens) (UniProt P51817); details: 100 nM
[7] = target: Rho-associated protein kinase 2 (Bos taurus) (UniProt Q28021); assay: Binding affinity to ROCK2 by fluorescence polarization assay
[8] = target: RAC-alpha serine/threonine-protein kinase (Homo sapiens) (UniProt P31749); assay: Inhibition of AKT1 at 100 nM relative to control; method in brief: as §1
Sequence of RAC-alpha serine/threonine-protein kinase (Homo sapiens) (P31749 whole entry): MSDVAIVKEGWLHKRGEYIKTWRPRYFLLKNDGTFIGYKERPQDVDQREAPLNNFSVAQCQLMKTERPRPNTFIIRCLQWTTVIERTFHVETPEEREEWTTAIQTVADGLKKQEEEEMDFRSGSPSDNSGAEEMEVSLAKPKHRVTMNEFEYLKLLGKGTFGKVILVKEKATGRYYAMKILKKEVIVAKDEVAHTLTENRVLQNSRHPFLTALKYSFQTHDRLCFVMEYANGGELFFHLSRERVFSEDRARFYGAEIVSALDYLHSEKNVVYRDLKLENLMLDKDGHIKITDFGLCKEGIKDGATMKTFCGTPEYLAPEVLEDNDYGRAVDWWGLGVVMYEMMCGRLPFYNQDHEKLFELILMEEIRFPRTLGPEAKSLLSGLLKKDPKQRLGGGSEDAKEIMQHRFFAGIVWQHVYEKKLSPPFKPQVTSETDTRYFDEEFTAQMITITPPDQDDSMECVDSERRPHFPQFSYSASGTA

[9] = target: Serine/threonine-protein kinase D3 (Homo sapiens) (UniProt O94806); assay: Inhibition of PKD3 at 100 nM relative to control; method in brief: as §1
Sequence of Serine/threonine-protein kinase D3 (Homo sapiens) (O94806 whole entry): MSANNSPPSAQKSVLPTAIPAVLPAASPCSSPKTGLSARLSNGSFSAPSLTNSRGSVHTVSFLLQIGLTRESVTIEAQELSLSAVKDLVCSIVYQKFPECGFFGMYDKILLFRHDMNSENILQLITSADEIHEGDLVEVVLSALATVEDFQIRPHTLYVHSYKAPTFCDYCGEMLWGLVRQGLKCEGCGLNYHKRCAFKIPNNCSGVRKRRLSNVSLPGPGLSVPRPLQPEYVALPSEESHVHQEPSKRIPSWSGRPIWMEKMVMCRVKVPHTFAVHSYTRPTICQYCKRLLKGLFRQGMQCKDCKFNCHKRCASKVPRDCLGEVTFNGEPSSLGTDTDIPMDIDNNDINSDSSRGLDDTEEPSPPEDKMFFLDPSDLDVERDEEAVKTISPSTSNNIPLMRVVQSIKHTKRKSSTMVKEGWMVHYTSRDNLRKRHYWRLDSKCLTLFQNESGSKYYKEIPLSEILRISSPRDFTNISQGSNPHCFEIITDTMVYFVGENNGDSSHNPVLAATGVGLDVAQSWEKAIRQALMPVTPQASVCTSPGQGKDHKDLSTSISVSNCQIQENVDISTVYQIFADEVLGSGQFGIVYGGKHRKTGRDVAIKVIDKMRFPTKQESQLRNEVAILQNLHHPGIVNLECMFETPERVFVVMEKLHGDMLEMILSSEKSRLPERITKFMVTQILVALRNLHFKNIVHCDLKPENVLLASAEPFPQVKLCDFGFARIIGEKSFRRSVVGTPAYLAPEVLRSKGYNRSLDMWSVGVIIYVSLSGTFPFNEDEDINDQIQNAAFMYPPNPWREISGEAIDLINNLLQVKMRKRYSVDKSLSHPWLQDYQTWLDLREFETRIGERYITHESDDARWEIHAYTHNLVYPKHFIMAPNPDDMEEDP

[10] = target: Ribosomal protein S6 kinase alpha-2 (Homo sapiens) (UniProt Q15349); assay: Inhibition of RSK3 at 100 nM relative to control; method in brief: as §1
[11] = target: Death-associated protein kinase 3 (Homo sapiens) (UniProt O43293); assay: Inhibition of DAPK3 at 100 nM relative to control; method in brief: as §1
Sequence of Death-associated protein kinase 3 (Homo sapiens) (O43293 whole entry, looked up): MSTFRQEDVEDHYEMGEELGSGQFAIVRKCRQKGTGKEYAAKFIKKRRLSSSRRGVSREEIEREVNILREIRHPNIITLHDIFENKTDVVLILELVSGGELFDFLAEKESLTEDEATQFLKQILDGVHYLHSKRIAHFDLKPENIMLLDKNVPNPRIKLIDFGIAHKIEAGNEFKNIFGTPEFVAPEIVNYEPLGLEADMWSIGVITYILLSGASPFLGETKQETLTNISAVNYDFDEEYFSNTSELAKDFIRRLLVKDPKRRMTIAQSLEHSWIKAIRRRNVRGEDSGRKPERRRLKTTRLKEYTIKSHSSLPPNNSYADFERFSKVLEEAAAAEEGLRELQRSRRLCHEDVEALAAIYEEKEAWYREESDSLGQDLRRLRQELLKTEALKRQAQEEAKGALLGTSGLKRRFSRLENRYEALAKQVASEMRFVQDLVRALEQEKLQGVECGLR

[12] = target: Protein kinase C zeta type (Homo sapiens) (UniProt Q05513); assay: Inhibition of PKCzeta at 100 nM relative to control; method in brief: as §1
[13] = target: Aurora kinase A (Homo sapiens) (UniProt O14965); assay: Inhibition of Aurora A at 100 nM relative to control; method in brief: as §1
[14] = target: Ribosomal protein S6 kinase alpha-3 (Homo sapiens) (UniProt P51812); details: 100 nM
[15] = target: Serine/threonine-protein kinase pim-2 (Homo sapiens) (UniProt Q9P1W9); assay: Inhibition of PIM2 at 100 nM relative to control; method in brief: as §1
[16] = target: T2, cAMP-dependent protein kinase catalytic subunit alpha (Homo sapiens, UniProt P17612); assay: Inhibition of PKA catalytic subunit alpha using 100 uM ATP and 30 uM TAMRA-kemptide substrate by fluorometric TLC assay
[17] = target: Glycogen synthase kinase-3 beta (Homo sapiens) (UniProt P49841); assay: Inhibition of GSK3-beta at 100 nM relative to control; method in brief: as §1
[18] = target: Protein kinase C iota type (Homo sapiens) (UniProt P41743); assay: Inhibition of PKCiota at 100 nM relative to control; method in brief: as §1
[19] = target: Proto-oncogene tyrosine-protein kinase Src (Homo sapiens) (UniProt P12931); assay: Inhibition of SRC at 100 nM relative to control; method in brief: as §1
[20] = target: T1, RAC-gamma serine/threonine-protein kinase; assay: Inhibition of PKBgamma using 100 uM ATP and 30 uM TAMRA-kemptide substrate by fluorometric TLC assay
[21] = target: Serine/threonine-protein kinase D1 (Homo sapiens) (UniProt Q15139); assay: Inhibition of PKCmu at 100 nM relative to control; method in brief: as §1
[22] = target: cGMP-dependent protein kinase 1 (Homo sapiens) (UniProt Q13976); assay: Inhibition of PKG1 at 100 nM relative to control; method in brief: as §1
[23] = target: Maternal embryonic leucine zipper kinase (Homo sapiens) (UniProt Q14680); assay: Inhibition of MELK at 100 nM relative to control; method in brief: as §1
[24] = target: Serine/threonine-protein kinase Sgk2 (Homo sapiens) (UniProt Q9HBY8); assay: Inhibition of SGK2 at 100 nM relative to control; method in brief: as §1
[25] = target: T2, cAMP-dependent protein kinase catalytic subunit alpha; details: 100 nM
[26] = target: RAC-beta serine/threonine-protein kinase (Homo sapiens) (UniProt P31751); assay: Inhibition of AKT2 at 100 nM relative to control; method in brief: as §1
[27] = target: Serine/threonine-protein kinase Chk1 (Homo sapiens) (UniProt O14757); assay: Inhibition of CHK1 at 100 nM relative to control; method in brief: as §1
[28] = target: Rho-associated protein kinase 1 (Homo sapiens) (UniProt Q13464); assay: Inhibition of ROCK1 at 100 nM relative to control; method in brief: as §1
[29] = target: Glycogen synthase kinase-3 alpha (Homo sapiens) (UniProt P49840); assay: Inhibition of GSK3alpha at 100 nM relative to control; method in brief: as §1
[30] = target: Protein kinase C alpha type (Homo sapiens) (UniProt P17252); assay: Inhibition of PKCalpha at 100 nM relative to control; method in brief: as §1
[31] = target: T2, cAMP-dependent protein kinase catalytic subunit alpha; assay: Binding affinity to PKA catalytic subunit alpha by fluorescence polarization assay
[32] = target: Serine/threonine-protein kinase Sgk1 (Homo sapiens) (UniProt O00141); assay: Inhibition of SGK1 at 100 nM relative to control; method in brief: as §1
Sequence of Serine/threonine-protein kinase Sgk1 (Homo sapiens) (O00141 whole entry): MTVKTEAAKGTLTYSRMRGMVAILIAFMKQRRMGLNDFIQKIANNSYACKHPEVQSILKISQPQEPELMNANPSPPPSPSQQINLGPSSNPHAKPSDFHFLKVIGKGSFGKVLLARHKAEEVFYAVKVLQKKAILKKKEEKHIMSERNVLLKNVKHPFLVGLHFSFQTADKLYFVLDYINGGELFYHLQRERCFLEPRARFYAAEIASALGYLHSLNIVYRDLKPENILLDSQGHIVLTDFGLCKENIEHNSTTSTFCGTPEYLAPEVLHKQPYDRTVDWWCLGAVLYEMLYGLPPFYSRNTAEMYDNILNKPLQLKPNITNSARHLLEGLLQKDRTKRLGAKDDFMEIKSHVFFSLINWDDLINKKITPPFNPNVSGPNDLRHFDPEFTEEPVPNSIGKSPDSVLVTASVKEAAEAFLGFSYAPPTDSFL

[33] = target: 5'-AMP-activated protein kinase subunit beta-1 (Homo sapiens) (UniProt Q9Y478); assay: Inhibition of AMPKbeta1 at 100 nM relative to control; method in brief: as §1
[34] = target: Ribosomal protein S6 kinase alpha-4 (Homo sapiens) (UniProt O75676); assay: Inhibition of MSK2 at 100 nM relative to control; method in brief: as §1
[35] = target: Serine/threonine-protein kinase PAK 6 (Homo sapiens) (UniProt Q9NQU5); assay: Inhibition of PAK6 at 100 nM relative to control; method in brief: as §1
Sequence of Serine/threonine-protein kinase PAK 6 (Homo sapiens) (Q9NQU5 whole entry, looked up): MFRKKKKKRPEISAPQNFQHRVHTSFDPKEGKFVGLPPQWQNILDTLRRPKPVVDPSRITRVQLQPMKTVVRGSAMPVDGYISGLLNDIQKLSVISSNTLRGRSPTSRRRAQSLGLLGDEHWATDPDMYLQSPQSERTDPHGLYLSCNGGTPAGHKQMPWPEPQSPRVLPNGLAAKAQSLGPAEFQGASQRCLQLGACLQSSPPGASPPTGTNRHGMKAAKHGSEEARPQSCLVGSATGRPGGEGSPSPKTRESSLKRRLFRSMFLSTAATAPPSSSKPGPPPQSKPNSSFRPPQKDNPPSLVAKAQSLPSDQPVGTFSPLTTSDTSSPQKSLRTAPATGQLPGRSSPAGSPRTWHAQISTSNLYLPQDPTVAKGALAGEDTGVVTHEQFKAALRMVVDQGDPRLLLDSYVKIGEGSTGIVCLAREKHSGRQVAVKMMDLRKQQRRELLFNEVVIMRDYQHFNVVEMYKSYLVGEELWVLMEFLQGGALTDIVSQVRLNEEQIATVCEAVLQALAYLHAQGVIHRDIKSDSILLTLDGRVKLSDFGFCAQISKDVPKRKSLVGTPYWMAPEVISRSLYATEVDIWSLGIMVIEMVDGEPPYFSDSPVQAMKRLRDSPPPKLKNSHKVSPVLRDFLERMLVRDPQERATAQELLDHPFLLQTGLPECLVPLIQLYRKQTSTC

[36] = target: Serine/threonine-protein kinase pim-1 (Homo sapiens) (UniProt P11309); assay: Inhibition of PIM1 at 100 nM relative to control; method in brief: as §1
[37] = target: Protein kinase C beta type (Homo sapiens) (UniProt P05771); assay: Inhibition of PKCbeta1 at 100 nM relative to control; method in brief: as §1
[38] = target: Protein kinase C gamma type (Homo sapiens) (UniProt P05129); assay: Inhibition of PKCgamma at 100 nM relative to control; method in brief: as §1
[39] = target: Calcium/calmodulin-dependent protein kinase type II subunit beta (Homo sapiens) (UniProt Q13554); assay: Inhibition of CaMK2beta at 100 nM relative to control; method in brief: as §1
[40] = target: Serine/threonine-protein kinase Chk2 (Homo sapiens) (UniProt O96017); assay: Inhibition of CHK2 at 100 nM relative to control; method in brief: as §1
[41] = target: Serine/threonine-protein kinase PAK 3 (Homo sapiens) (UniProt O75914); assay: Inhibition of PAK3 at 100 nM relative to control; method in brief: as §1
[42] = target: Rho-associated protein kinase 2 (Homo sapiens) (UniProt O75116); details: 100 nM

**Q.** Which results are given for `N=C(N)NCCC[C@@H](NC(=O)[C@@H](CCCNC(=N)N)NC(=O)[C@@H](CCCNC(=N)N)NC(=O)[C@@H](CCCNC(=N)N)NC(=O)[C@@H](CCCNC(=N)N)NC(=O)[C@@H](CCCNC(=N)N)NC(=O)CCCCCNC(=O)[C@@H](CCCCN)NC(=O)CCCCCNC(=O)[C@H]1O[C@@H](n2cnc3c(N)ncnc32)[C@H](O)[C@@H]1O)C(N)=O` ({Adenosine(5'-uronoyl)-Ahx}-[dK][Ahx][dR][dR][dR][dR][dR][dR]-NH2)?
**A.** inhibition [1]: 97%; inhibition [2]: 87%; inhibition [3]: 37%; inhibition [4]: 16%; inhibition [5]: 51%; inhibition [6]: 104%; Kd [7]: < 1 nM; inhibition [8]: 89%; inhibition [9]: 55%; inhibition [10]: 99%; inhibition [11]: 22%; inhibition [12]: 53%; inhibition [13]: 10%; inhibition [14]: 104%; inhibition [15]: 79%; IC50 [16]: 5.32 nM; inhibition [17]: 16%; inhibition [18]: 34%; inhibition [19]: 28%; IC50 [20]: 14.6 nM; inhibition [21]: 54%; inhibition [22]: 58%; inhibition [23]: 84%; inhibition [24]: 76%; inhibition [25]: 104%; inhibition [26]: 62%; inhibition [27]: 88%; inhibition [28]: 105%; inhibition [29]: 16%; inhibition [30]: 94%; Kd [31]: < 0.5 nM; inhibition [32]: 89%; inhibition [33]: 51%; inhibition [34]: 109%; inhibition [35]: 81%; inhibition [36]: 96%; inhibition [37]: 97%; inhibition [38]: 107%; inhibition [39]: 16%; inhibition [40]: 62%; inhibition [41]: 74%; inhibition [42]: 104%
